# Reference: the array DNA melting data of Ke et al. (doi:10.1101/2024.01.08.574731)
# How the values were obtained:
# [1] = folding enthalpy; higher = less favourable; fluorescence melt of hairpins on a sequencing array, two-state fit; details: sodium 0.088 M
# How it was run: (§1)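 Folding enthalpy and melting temperature come from bootstrapped two-state fits to Cy3 fluorescence of library hairpins carrying annealed Cy3 and quencher oligos on a sequenced MiSeq flow cell. Imaging was done in 50 mM Na-HEPES pH 8.0, 25 mM NaCl, stepping by 2.5 °C up to 60 °C, and signals were normalised to pre-quench Cy3 and to control constructs. Results of four replicates were combined by inverse variance, and fitted temperatures were raised by 9.35 °C to match UV melts.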
# [2] = melting temperature; fluorescence melt of hairpins on a sequencing array, two-state fit, raised by 9.35 °C to match UV melts; details: sodium 0.088 M
# How it was run: as §1
sequence,measurement,setting,value
GATGAGGGAAACTTCATC (((((.(....).))))),folding enthalpy,[1],-25 kcal/mol
same,Tm,[2],37.1 °C
CGAGGGCGGAAACGCTCG (((..(((....)))))),folding enthalpy,[1],-16.9 kcal/mol
same,Tm,[2],48.5 °C
GACTGAGGAAACTTAGTC ((((.((....)).)))),folding enthalpy,[1],-26.3 kcal/mol
same,Tm,[2],39.4 °C
GGTCATGGAAACATGGTC (..((((....))))..),folding enthalpy,[1],-17.6 kcal/mol
same,Tm,[2],32.7 °C
GCTAAGGGAAACCTTAGC (((((((....))))))),folding enthalpy,[1],-40.7 kcal/mol
same,Tm,[2],59.8 °C
GTTAGCACGAAAGTGAAC (((..(((....)))))),folding enthalpy,[1],-11.6 kcal/mol
same,Tm,[2],27 °C
GATTGAGGAAACTTGATC (((..((....))..))),folding enthalpy,[1],-7.66 kcal/mol
same,Tm,[2],22.4 °C
CACAGGAAACTGTG (((((....))))),folding enthalpy,[1],-21 kcal/mol
same,Tm,[2],50.2 °C
GAGGAAGGAAACTTTCTC (((.(((....))).))),folding enthalpy,[1],-28.9 kcal/mol
same,Tm,[2],35.3 °C
GTGATCGAAAGATAGCAC ((((((....)))..))),folding enthalpy,[1],-15.6 kcal/mol
same,Tm,[2],28.3 °C
GACAACGAAAGTTTCGTC ((((((....)))..))),folding enthalpy,[1],-14.1 kcal/mol
same,Tm,[2],32.8 °C
GCTACTGCGAAAGCAAGC (((..(((....)))))),folding enthalpy,[1],-11.4 kcal/mol
same,Tm,[2],34.7 °C
GATCGTGCGTACGATC ((((((....)))))),folding enthalpy,[1],-39.5 kcal/mol
same,Tm,[2],55 °C
GATCTAATGCTAGATC ((((((....)))))),folding enthalpy,[1],-29.5 kcal/mol
same,Tm,[2],36.5 °C
GCGTCAGGAAACTGGCGC (((.(((....))).))),folding enthalpy,[1],-43.8 kcal/mol
same,Tm,[2],63 °C
GTACTAGGAAACTAGTGC (.(((((....))))).),folding enthalpy,[1],-26.9 kcal/mol
same,Tm,[2],42.8 °C
GATGTCCGAAAGGAAATC (((.(((....))).))),folding enthalpy,[1],-24 kcal/mol
same,Tm,[2],43.6 °C
GGACGTGGAAACATGTCC ((((.((....)).)))),folding enthalpy,[1],-38.5 kcal/mol
same,Tm,[2],53.7 °C
GCCTCTCGAAAGAGTGGC (((.(((....))).))),folding enthalpy,[1],-41.8 kcal/mol
same,Tm,[2],57.4 °C
GCTCCGCGAAAGCCGGGC ((.(.((....)).).)),folding enthalpy,[1],-16.4 kcal/mol
same,Tm,[2],50 °C
GACGCCGGAAACGGCGCC (.(((((....))))).),folding enthalpy,[1],-10.5 kcal/mol
same,Tm,[2],56.9 °C
GCCGAGCGAAAGCTAAGC ((..(((....)))..)),folding enthalpy,[1],-16.3 kcal/mol
same,Tm,[2],40 °C
GATCTGATCCCAGATC ((((((....)))))),folding enthalpy,[1],-27.2 kcal/mol
same,Tm,[2],47 °C
GATCTGGACCCAGATC ((((((....)))))),folding enthalpy,[1],-43.8 kcal/mol
same,Tm,[2],53 °C
GACGTGGGAAACTACGTC (((((.(....).))))),folding enthalpy,[1],-38.4 kcal/mol
same,Tm,[2],52.5 °C
GCTAGGCGAAAGCCCCGC ((..(((....)))..)),folding enthalpy,[1],-7.78 kcal/mol
same,Tm,[2],32.6 °C
GATCAGGGCCCTGATC ((((((....)))))),folding enthalpy,[1],-58.9 kcal/mol
same,Tm,[2],60.3 °C
GTCTCGGGAAACCGGGAC (((.(((....))).))),folding enthalpy,[1],-38.4 kcal/mol
same,Tm,[2],55.3 °C
GTCATCGGAAACGATGGC (.(((((....))))).),folding enthalpy,[1],-28.1 kcal/mol
same,Tm,[2],56.2 °C
GCACTAGGAAACTAGTAC (.(((((....))))).),folding enthalpy,[1],-20.8 kcal/mol
same,Tm,[2],31 °C
GATCTCCTCTGAGATC ((((((....)))))),folding enthalpy,[1],-31.3 kcal/mol
same,Tm,[2],51.8 °C
GGCTTGACGAAAGTCGCC (((..(((....)))))),folding enthalpy,[1],-14.5 kcal/mol
same,Tm,[2],55.2 °C
GGTGTGCCGAAAGGCACC (((..(((....)))))),folding enthalpy,[1],-7.6 kcal/mol
same,Tm,[2],49.7 °C
GTATAGCGAAAGCTCTAC (((.(((....))).))),folding enthalpy,[1],-17.3 kcal/mol
same,Tm,[2],39.7 °C
TGTGAGAAATCACA (((((....))))),folding enthalpy,[1],-18.3 kcal/mol
same,Tm,[2],38.9 °C
GATCGGGTAGCCGATC ((((((....)))))),folding enthalpy,[1],-41.9 kcal/mol
same,Tm,[2],62 °C
GATCATGTTATGATC ((((((...)))))),folding enthalpy,[1],-36.1 kcal/mol
same,Tm,[2],50.3 °C
GACGACGAAAGTCTAGTC ((((((....)))..))),folding enthalpy,[1],-23.8 kcal/mol
same,Tm,[2],41.8 °C
GCTGTGCGAAAGCAAGGC ((..(((....)))..)),folding enthalpy,[1],-20 kcal/mol
same,Tm,[2],50.6 °C
GGTGGTCGAAAGACAACC (((.(((....))).))),folding enthalpy,[1],-39.2 kcal/mol
same,Tm,[2],55.6 °C
GATCGGAGGCCGATC ((((((...)))))),folding enthalpy,[1],-40.3 kcal/mol
same,Tm,[2],55.8 °C
GTATATGGAAACATGTAC (((.(((....))).))),folding enthalpy,[1],-29.6 kcal/mol
same,Tm,[2],37.2 °C
GATCTGTCGTCAGATC ((((((....)))))),folding enthalpy,[1],-37.6 kcal/mol
same,Tm,[2],50.5 °C
GTACCAGGAAACCAGTAC ((((..(....)..)))),folding enthalpy,[1],-11.4 kcal/mol
same,Tm,[2],24.9 °C
GATCCACTATGGATC ((((((...)))))),folding enthalpy,[1],-30.6 kcal/mol
same,Tm,[2],52.7 °C
TATGGGAAACCATA (((((....))))),folding enthalpy,[1],-14.9 kcal/mol
same,Tm,[2],37.2 °C
GTTCGGCGAAAGCCAAAC (((.(((....))).))),folding enthalpy,[1],-15.5 kcal/mol
same,Tm,[2],46.5 °C
GTCTACGAAAGTAATGAC ((((((....)))..))),folding enthalpy,[1],-17.6 kcal/mol
same,Tm,[2],30.7 °C
GGGAACACGAAAGTGCCC (((..(((....)))))),folding enthalpy,[1],-19.8 kcal/mol
same,Tm,[2],45 °C
GCGGAATCCCGC ((((....)))),folding enthalpy,[1],-22.1 kcal/mol
same,Tm,[2],53.9 °C
GCGGATCACCGC ((((....)))),folding enthalpy,[1],-25.8 kcal/mol
same,Tm,[2],59 °C
GTTAACGAAAGTTACAAC ((((((....)))..))),folding enthalpy,[1],-12.3 kcal/mol
same,Tm,[2],25.6 °C
GCATTTTCGAAAGAATGC (((..(((....)))))),folding enthalpy,[1],-28.4 kcal/mol
same,Tm,[2],35.5 °C
GGGGTCGAAAGACATCCC ((((((....)))..))),folding enthalpy,[1],-17.1 kcal/mol
same,Tm,[2],46.5 °C
GTTGGCGAAAGCCTCAAC ((((((....)))..))),folding enthalpy,[1],-10.6 kcal/mol
same,Tm,[2],29.9 °C
GCGCGAACGAAAGTTCGC (((..(((....)))))),folding enthalpy,[1],-6.27 kcal/mol
same,Tm,[2],68.4 °C
GTATGCGAAAGCACTAC ((((((....))).))),folding enthalpy,[1],-13.2 kcal/mol
same,Tm,[2],37.3 °C
GTTATCACGAAAGTGAAC (((..(((....)))))),folding enthalpy,[1],-10.2 kcal/mol
same,Tm,[2],28.5 °C
GGTTTGGGAAACTAGACC (((.(.(....).).))),folding enthalpy,[1],-18.1 kcal/mol
same,Tm,[2],30.7 °C
GATCCGGATCCGGATC ((((((....)))))),folding enthalpy,[1],-51.4 kcal/mol
same,Tm,[2],61.3 °C
GTAACCGGAAACGGTTAC (((((((....))))))),folding enthalpy,[1],-38.8 kcal/mol
same,Tm,[2],65.8 °C
GCGGTCGAAAGACACCGC ((((((....)))..))),folding enthalpy,[1],-24.4 kcal/mol
same,Tm,[2],53.3 °C
GACCACGGAAACATGGCC (.(((.(....).))).),folding enthalpy,[1],-9.89 kcal/mol
same,Tm,[2],24.4 °C
GTCGGCGAAAGCCCAGAC ((((((....)))..))),folding enthalpy,[1],-13.5 kcal/mol
same,Tm,[2],42.7 °C
GATCCGCGGCGGATC ((((((...)))))),folding enthalpy,[1],-50.8 kcal/mol
same,Tm,[2],57.7 °C
GAAGACCGAAAGGTGTTC (((.(((....))).))),folding enthalpy,[1],-33 kcal/mol
same,Tm,[2],52 °C
GGAATGACGAAAGTCTCC (((..(((....)))))),folding enthalpy,[1],-13.3 kcal/mol
same,Tm,[2],28.8 °C
GTCTGCGGAAACGCAGGC (.(((((....))))).),folding enthalpy,[1],-19.6 kcal/mol
same,Tm,[2],63.9 °C
GTCGTTGGAAACAGTGAC (((..((....))..))),folding enthalpy,[1],-13.5 kcal/mol
same,Tm,[2],32.4 °C
